These results are taken from ChEMBL document CHEMBL1147872, “Syntheses of new tetrasubstituted thiophenes as novel anti-inflammatory agents” (Eur J Med Chem, 2007).

Structures are written as SMILES. Values after ≈ are worked out from the molar mass of the structure shown. Active and inactive are the calls of the source. The rule behind the calls is not given here.

What all share (assay type): functional
A short description of experiment [1]: Antioxidant activity assessed as nitric oxide radical scavenging activity at 15 ug/ml after 150 mins. An outline of the steps: (§1)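 Sodium nitroprusside (10 mmol) in PBS at physiological pH was incubated with sample at 25 °C for 150 min in a 3 ml reaction. Aliquots taken every 30 min were mixed 1:1 with Griess reagent (1% sulphanilamide, 0.1% naphthylethylenediamine in 2% H3PO4), and absorbance was read at 546 nm. Runs were done in triplicate, and % scavenging was calculated against the blank.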

Experiment [2] has as its system Rattus norvegicus. The experiment is described as follows: Antiinflammatory activity in Albino rat assessed as protection against carrageenan-induced hind paw oedema at 40 mg/kg, po after 3 hrs. An outline of the steps:
(§2)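 Rats (150–250 g, either sex) were fasted 18 h and grouped in sixes. Compounds or standards were given orally as a suspension in 5% DMSO. After 1 h, 0.1 ml of 1% carrageenin was injected subplantar into the right hind paw. Paw volume was read by mercury plethysmometer at once and at 3 h. % protection = 100(1−Vt/Vc) versus vehicle.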
(Carrageenan injected into the paw causes an acute inflammation.)

For experiment [3], the system named is Rattus norvegicus. The experiment is described as follows: Antiinflammatory activity in Albino rat assessed as protection against carrageenan-induced hind paw oedema at 10 mg/kg, po after 3 hrs. An outline of the steps: as §2
Experiment [4] can be described thus: Antioxidant activity assessed as nitric oxide radical scavenging activity at 35 ug/ml after 150 mins. An outline of the steps: as §1
Experiment [5] is described as follows: Antioxidant activity assessed as nitric oxide radical scavenging activity at 20 ug/ml after 150 mins. Put shortly:
as §1

Experiment [6] is described as follows: Inhibition of nitric oxide radical scavenging activity. Put shortly:
as §1

Experiment [7] is described as follows: Antioxidant activity assessed as nitric oxide radical scavenging activity at 10 ug/ml after 150 mins. Put shortly: as §1
A short description of experiment [8]: Antioxidant activity assessed as nitric oxide radical scavenging activity at 5 ug/ml after 150 mins. Put shortly:
as §1

Experiment [9] has as its system Mus musculus. The experiment is described as follows: Analgesic activity in Albino mouse assessed as protection against acetic acid-induced writhing at 10 mg/kg, ip within 30 mins. The note with it: route intraperitoneal. Put shortly: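 Mice (20–25 g, either sex) starved 16 h, six per group, given 10 mg/kg i.p.; vehicle control received 1% DMSO at 0.5 ml/100 g. After 1 h, 0.1 ml of 3% acetic acid was given. Writhes were counted over 30 min, and the group mean was expressed as % inhibition versus control. Student's t-test was used.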

Experiment [10] relates to Rattus norvegicus. The experiment is described as follows: Antiinflammatory activity in Albino rat assessed as protection against carrageenan-induced hind paw oedema at 20 mg/kg, po after 3 hrs. Put shortly: as §2
Experiment [11] is described as follows: Antioxidant activity assessed as nitric oxide radical scavenging activity at 30 ug/ml after 150 mins. Put shortly:
as §1

Experiment [12] in a line: Antioxidant activity assessed as nitric oxide radical scavenging activity at 25 ug/ml after 150 mins. Put shortly:
as §1

Consider `COC(=O)c1c(Nc2ccc(F)cc2)sc(C(=O)c2ccc(OC)cc2)c1C`, for which the Activity in experiment [1] was 15.2%; in [2], 58%; in experiment [3], 36%; in experiment [4], 25.6%; in experiment [5] it was 18.1%; in [7] it was 14%. The Activity is 5.28% in experiment [8]; 40% in experiment [9]; 53% in [10]; 23.2% in experiment [11]; 20.2% in experiment [12]. In addition, in [6], the IC50 (as a rule, the concentration needed to halve the response being measured) stood at 74.17 µg/mL (≈ 186 µM).

Regarding `COc1ccc(C(=O)c2sc(Nc3ccc(C)cc3)c(C(=O)O)c2C)cc1`, the outcome in [1], in experiment [4], in [5], in [6], in experiment [7] and in experiment [8] was inactive. Also, the result in experiment [11] and in [12] was inactive. Also, the Activity in [2] amounted to 62%; in experiment [3], 56%; in [9], 26%; in [10], 63%.

In the case of `COC(=O)c1c(Nc2ccc(Cl)cc2)sc(C(=O)c2ccc(C)cc2)c1C`, the outcome in experiment [1], in experiment [4], in experiment [5], in [6], in experiment [7] and in experiment [8] was inactive. For the same compound, the outcome in experiment [11] and in [12] was inactive. Further, the Activity came to 26% in experiment [2], 34% in experiment [3], 43% in experiment [9] and 66% in experiment [10].

Consider `Cc1ccc(C(=O)c2sc(Nc3ccc(Cl)cc3)c(C(=O)O)c2C)cc1`, for which the outcome in experiment [1], in [4], in [5], in experiment [6], in [7] and in experiment [8] was inactive. Moreover, the result in experiment [11] and in experiment [12] was inactive. Besides, the Activity in experiment [2] is listed as 59%; in experiment [3], 63%; in experiment [9] it was 24%; in [10], 68%.

`COC(=O)c1c(Nc2ccc(C)cc2)sc(C(=O)c2ccc(OC)cc2)c1C`: the outcome in experiment [1], in experiment [4], in experiment [5], in [6], in [7] and in experiment [8] was inactive. For the same compound, the outcome in [11] and in [12] was inactive. In addition, the Activity in experiment [2] worked out at 70%; in experiment [3], 50%; in [9], 45%; in [10] it was 63%.

In the case of `Cc1ccc(Nc2sc(C(=O)c3ccc(C)cc3)c(C)c2C(=O)O)cc1`, the outcome in [1], in [4], in experiment [5], in [6], in experiment [7] and in experiment [8] was inactive. Also, the result in [11] and in experiment [12] was inactive. The Activity in experiment [2] is reported as 38%; in [3] it was 35%; in experiment [9], 18%; in experiment [10], 38%.
